Data from ChEMBL document CHEMBL1124569, “5-HT1A-receptor antagonism: N-alkyl derivatives of (R)-(-)-8,11-dimethoxynoraporphine” (J Med Chem, 1989).
Calls of active or inactive are those of the source. No cut-off for these calls is given here.

How the values were obtained:
[1] = target: T1, 5-hydroxytryptamine receptor 1A (Rattus norvegicus, UniProt P19327); experiment: Binding affinity of compound against 5-hydroxytryptamine 1A receptor binding site using radioligand [3H]8-OH-DPAT
T1 sequence (P19327 whole entry): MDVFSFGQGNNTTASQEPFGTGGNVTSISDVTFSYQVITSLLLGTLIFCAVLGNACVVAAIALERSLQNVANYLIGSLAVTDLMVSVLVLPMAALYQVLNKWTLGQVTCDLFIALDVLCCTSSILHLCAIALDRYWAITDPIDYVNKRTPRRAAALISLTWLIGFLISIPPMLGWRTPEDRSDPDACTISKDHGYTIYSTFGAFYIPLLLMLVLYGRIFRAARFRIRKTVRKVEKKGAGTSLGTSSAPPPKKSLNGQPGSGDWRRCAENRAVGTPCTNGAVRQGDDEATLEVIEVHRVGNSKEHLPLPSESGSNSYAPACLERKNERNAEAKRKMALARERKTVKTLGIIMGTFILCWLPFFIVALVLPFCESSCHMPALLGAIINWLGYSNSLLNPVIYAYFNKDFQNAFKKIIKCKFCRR

[2] = test system: Felis catus; experiment: Minimum effective dose administered intravenously for decrease in arterial pressure in cat heart; format: functional; settings: Artery, iv, read-out: MED
Summary of the method: (§1)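 Cats anesthetized with pentobarbital sodium (30 mg/kg ip), intubated and ventilated, with bilateral vagotomy and atropine sulfate 200 μg/kg. Compound given iv via femoral vein, doses up to 1 mg/kg. Femoral arterial pressure and heart rate were recorded continuously. The right postganglionic cardioaccelerator nerve was stimulated at 2 Hz, 5 ms, 20 V.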

[3] = test system: Felis catus; experiment: Minimum effective dose administered intravenously for decrease in heart rate in cat; format: functional; settings: iv, read-out: MED; summary of the method: as §1
[4] = target: D(2) dopamine receptor (Rattus norvegicus, UniProt P61169); experiment: Binding affinity of compound against Dopamine receptor D2 binding site using radioligand [3H]spiperone
Sequence of D(2) dopamine receptor (P61169 whole entry): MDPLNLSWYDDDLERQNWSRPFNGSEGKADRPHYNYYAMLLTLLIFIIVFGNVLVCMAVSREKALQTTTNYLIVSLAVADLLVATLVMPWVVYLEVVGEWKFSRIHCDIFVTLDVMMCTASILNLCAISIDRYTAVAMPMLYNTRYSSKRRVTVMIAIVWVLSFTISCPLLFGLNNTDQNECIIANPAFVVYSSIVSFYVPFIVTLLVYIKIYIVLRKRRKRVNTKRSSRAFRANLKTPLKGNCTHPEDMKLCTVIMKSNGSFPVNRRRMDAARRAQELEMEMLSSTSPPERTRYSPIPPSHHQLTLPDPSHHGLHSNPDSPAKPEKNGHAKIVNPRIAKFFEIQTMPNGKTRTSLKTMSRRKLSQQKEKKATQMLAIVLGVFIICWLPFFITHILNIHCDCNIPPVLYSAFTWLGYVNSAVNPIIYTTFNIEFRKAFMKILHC

[5] = species: Rattus norvegicus; experiment: Ability of compound to induce behavioral changes in rat; format: functional; settings: read-out: MED
Summary of the method: (§2)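 Rats dosed subcutaneously and observed for locomotor activity and serotonin syndrome signs (flat body posture, forepaw extension and padding, abducted hindlimbs, forebody tremor). Antagonism was tested by giving the compound 15 min before subcutaneous 8-OH-DPAT.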

[6] = species: Rattus norvegicus; experiment: Ability of compound to induce behavioral changes in rat; Not active; format: functional, organism-based; summary of the method: as §2

| SMILES | Ki [1] [nM] | minimal effective dose [2] [mg/kg] | minimal effective dose [3] [mg/kg] | Ki [4] [nM] | minimal effective dose [5] [mg/kg] | MED [6] |
| --- | --- | --- | --- | --- | --- | --- |
| COc1ccc(OC)c2c1C[C@@H]1c3c(cccc3-2)CCN1C | 8.6 | > 1 | > 1 | 210 | 5 | – |
| O=C(CCCN1CCC2(CC1)C(=O)NCN2c1ccccc1)c1ccc(F)cc1 [SPIPERONE] | 30 | – | – | – | – | – |
| CCCN(CCC)C1CCc2cccc(O)c2C1 (stereo not drawn) [8-OH-DPAT] | – | 0.01 | 0.01 | 3500 | 0.5 | – |
| CN1CCc2cccc3c2[C@H]1Cc1ccc(O)c(O)c1-3 [APOMORPHINE] | – | 0.01 | 0.01 | – | 1 | – |
| CCCN1CCc2cccc3c2[C@H]1Cc1c(OC)ccc(OC)c1-3 | 240 | > 1 | > 1 | 770 | – | inactive |
